# Results as given in PubChem BioAssay AID623951 (Broad Institute, 2012).
# Molecular target: PvdQ acyl-homoserine lactone acylase (Pseudomonas aeruginosa LESB58)
# Test: P. aeruginosa PvdQ acylase inhibitors, dose response, biochemical, fluorescence, plate reader, dry powder samples (AID 623951)
# Conditions: purified PvdQ, 4-MU laurate hydrolysis
# How it was run: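 Assay system: Purified Pseudomonas aeruginosa PvdQ acylase enzyme | Buffer or medium: Tris pH 8.0, NaCl, TCEP, Triton X-100 | Reagent: 4-methylumbelliferone laurate substrate at 0.8 mM final | Incubation: 30 min pre-incubation, 60 min reaction, RT | Detection: Fluorescence, ex 303–367 nm, em 440–460 nm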
row,AC50 [nM],Compound
1,121,CC(C)CC(C#N)c1ccc(Cl)cc1 (stereo unspecified)
2,140,N#Cc1cccc(C(C#N)c2ccc(Cl)cc2F)n1 (stereo unspecified)
3,414,N#CC(c1ccc(Cl)cc1)c1ccc(C(F)(F)F)c(Cl)n1 (stereo unspecified)
4,433,N#CC(c1ccc(C(F)(F)F)c(Cl)n1)c1ccccc1OC(F)(F)F (stereo unspecified)
5,831,N#CC(c1ccc(C(F)(F)F)c(Cl)n1)c1ccc(Cl)cc1Cl (stereo unspecified)
6,279,N#CC(c1ccc(Cl)cc1Cl)c1ncccc1Cl (stereo unspecified)
7,203,N#CC(c1cccc(Cl)n1)c1ccc(Cl)cc1Cl (stereo unspecified)
8,240,COc1cccc(C(C#N)c2ccc(F)cc2)n1 (stereo unspecified)
9,5.76,N#CC(c1ccc(Cl)cc1)c1ncccc1Cl (stereo unspecified)
10,20.2,CCCCC(C#N)c1ccc(F)cc1 (stereo unspecified)
11,5630,CC(C#N)(c1ccc(Cl)cc1)c1ccc(C(F)(F)F)cn1 (stereo unspecified)
12,380,N#Cc1cccc(C(C#N)c2ccc(Cl)cc2Cl)n1 (stereo unspecified)
13,138,Cc1cccc(C(C#N)c2ccc(Cl)cc2)n1 (stereo unspecified)
14,11.1,N#CC(c1ccc(Cl)cc1)c1cccc(C(F)(F)F)n1 (stereo unspecified)
15,1300,CCCCC(C#N)c1ccccc1OC(F)(F)F (stereo unspecified)
16,< 3,N#CC(c1cccc(C(F)(F)F)n1)c1ccc(Cl)cc1F (stereo unspecified)
17,221,Cc1ccc(C(C#N)c2ccc(Cl)cc2)nc1C#N (stereo unspecified)
18,398,N#CC(c1ccc(F)cc1)c1ccc(C(F)(F)F)c(Cl)n1 (stereo unspecified)
19,1390,N#CC(c1ccc(C(F)(F)F)cc1)c1ccc(C(F)(F)F)c(Cl)n1 (stereo unspecified)
20,118,CCCCC(C#N)c1ccc(Cl)cc1 (stereo unspecified)

row,AC50 [nM],Compound
1,62.8,N#CC(c1ccc(Cl)cc1)c1ccc(Cl)cn1 (stereo unspecified)
2,287,N#CC(c1ccc(C(F)(F)F)cc1)c1cccc(Cl)n1 (stereo unspecified)
3,138,N#Cc1cccc(C(C#N)c2ccc(Cl)cc2)n1 (stereo unspecified)
4,11.7,N#CC(c1ccc(F)cc1)c1cccc(C(F)(F)F)n1 (stereo unspecified)
5,142,Cc1ccc(C(C#N)c2ccc(F)cc2)nc1C#N (stereo unspecified)
6,546,N#CC(c1ccc(Cl)cc1)c1ccc(C(F)(F)F)cn1 (stereo unspecified)
7,99.4,CCCC(C#N)c1ccc(Cl)cc1 (stereo unspecified)
8,802,N#CC(c1ccc(C(F)(F)F)c(Cl)n1)c1ccc(Cl)cc1F (stereo unspecified)
9,258,N#CC(CC1CC1)c1ccc(Cl)cc1 (stereo unspecified)
10,467,Cc1ccc(C(C#N)c2ccccc2OC(F)(F)F)nc1C#N (stereo unspecified)
11,182,CCCCC(C#N)c1ccc(C(F)(F)F)cc1 (stereo unspecified)
12,2660,N#Cc1ccc(C(C#N)c2ccc(Cl)cc2)nc1 (stereo unspecified)
13,936,N#CC(c1cccc(Cl)n1)c1ccccc1OC(F)(F)F (stereo unspecified)
14,457,CCCCC(C#N)c1ccc(Cl)cc1F (stereo unspecified)
15,43.4,N#CC(c1ccc(C(F)(F)F)cc1)c1cccc(C(F)(F)F)n1 (stereo unspecified)
16,77,N#CC(c1cccc(Cl)n1)c1ccc(Cl)cc1F (stereo unspecified)
17,1530,N#CC(c1cccc(C(F)(F)F)n1)c1ccccc1OC(F)(F)F (stereo unspecified)
18,2700,N#Cc1ccc(C(C#N)c2ccc(Cl)cc2Cl)nc1 (stereo unspecified)
19,271,Cc1ccc(C(C#N)c2ccc(Cl)cc2)nc1 (stereo unspecified)
20,1340,N#Cc1cccc(C(C#N)c2ccccc2OC(F)(F)F)n1 (stereo unspecified)

row,Compound,AC50 [nM]
1,CCCCC(C#N)c1ccc(Cl)cc1Cl (stereo unspecified),75.6
